Source: ChEMBL document CHEMBL1671848, “In Vitro and In Vivo Osteogenic Activity of Largazole” (ACS Med Chem Lett, 2011)
Active and inactive are the calls of the source. The rule behind the calls is not given here.

How the values were obtained:
C2C12 [1] = experiment: Osteogenic activity in mouse C2C12 cells assessed as increase of BMP7 mRNA expression at up to 50 nM after 6 days by RT-PCR analysis; assay type: functional, cell-based
Procedure, shortened: (§1)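 Quantitative real-time PCR of mRNA from C2C12 cells, 1 × 10^6 cells per 60-mm plate, treated 6 days; rhBMP-2 at 300 ng/mL served as reference osteoblastogenesis inducer.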

C2C12 [2] = experiment: Induction of osteoblast differentiation in mouse C2C12 cells assessed as increase of osteopontin expression up to 100 nM after 6 days; assay type: functional, cell-based
Oryctolagus cuniculus = organism: Oryctolagus cuniculus; experiment: Osteogenic activity in rabbit calvarial bone fracture healing model assessed as bone formation at 100 to 200 nM after 4 weeks; assay type: functional
[3] = target: Runt-related transcription factor 2 (Mus musculus) (UniProt Q08775); experiment: Activation of Runx2 activity in mouse C2C12 cells at 50 nM after 24 hrs by luciferase reporter gene assay relative to control; assay type: cell-based
Runt-related transcription factor 2 (Mus musculus), sequence (Q08775 whole entry): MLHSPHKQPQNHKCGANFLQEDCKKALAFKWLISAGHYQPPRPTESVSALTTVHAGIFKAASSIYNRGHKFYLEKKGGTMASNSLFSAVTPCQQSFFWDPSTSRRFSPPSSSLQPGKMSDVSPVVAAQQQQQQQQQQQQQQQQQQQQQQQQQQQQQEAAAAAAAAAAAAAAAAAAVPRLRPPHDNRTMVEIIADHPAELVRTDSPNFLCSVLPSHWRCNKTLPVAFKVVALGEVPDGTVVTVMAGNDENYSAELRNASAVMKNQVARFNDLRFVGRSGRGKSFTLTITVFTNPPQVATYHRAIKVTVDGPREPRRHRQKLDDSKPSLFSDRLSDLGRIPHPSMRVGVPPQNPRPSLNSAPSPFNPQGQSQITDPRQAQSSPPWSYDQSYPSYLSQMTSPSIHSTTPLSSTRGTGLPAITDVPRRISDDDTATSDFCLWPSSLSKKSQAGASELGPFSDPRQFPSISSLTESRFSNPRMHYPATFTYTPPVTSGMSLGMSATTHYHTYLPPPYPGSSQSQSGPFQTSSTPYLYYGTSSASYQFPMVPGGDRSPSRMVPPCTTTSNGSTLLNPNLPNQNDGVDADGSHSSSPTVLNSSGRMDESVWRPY
Procedure, shortened: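 6×OSE2-luc plasmid-transfected C2C12 cells, 4 × 10^3 cells/well, cultured 1 day, then 1 day in DMEM with 5% FBS with or without compound; Runx2 activation read as luciferase activity.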

C2C12 [4] = experiment: Osteogenic activity in mouse C2C12 cells assessed as increase of BMP6 mRNA expression at up to 50 nM after 6 days by RT-PCR analysis; assay type: functional, cell-based; procedure, shortened: as §1
C2C12 [5] = experiment: Inhibition of HDAC in mouse C2C12 cells at 5 to 100 nM after 24 hrs by fluorescence assay; assay type: cell-based
Procedure, shortened: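 Total HDAC activity in intact C2C12 cells, 4 × 10^3 cells/well, cultured 24 h, pretreated with compound 1 h, then incubated with fluorogenic deacetylase Lysyl substrate; HDAC activity read by fluorescence per kit protocol.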

C2C12 [6] = experiment: Osteogenic activity in mouse C2C12 cells assessed as increase of BMP9 mRNA expression at up to 50 nM after 6 days by RT-PCR analysis; assay type: functional, cell-based; procedure, shortened: as §1
C2C12 [7] = experiment: Osteogenic activity in mouse C2C12 cells assessed as inhibition of multinucleated osteoclasts formation after 6 days; assay type: functional, cell-based
C2C12 [8] = experiment: Osteogenic activity in mouse C2C12 cells assessed as increase of BMP2 mRNA expression at up to 50 nM after 6 days by RT-PCR analysis; assay type: functional, cell-based; procedure, shortened: as §1
Mus musculus [9] = experiment: Osteogenic activity in mouse assessed as induction of woven bone formation at 50 uM administered with collagen sponges in calvarial bone after 3 weeks; assay type: functional, organism-based
Procedure, shortened: (§2)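 Collagen sponges holding 5 μL of compound solution or PBS vehicle placed onto mouse calvarial bones; after 3-week implantation calvariae removed, fixed, decalcified, paraffin-embedded and sectioned for histology of woven bone formation.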

C2C12 [10] = experiment: Induction of osteoblast differentiation in mouse C2C12 cells assessed as increase of alkaline phosphatase expression after 6 days; assay type: functional, cell-based
Procedure, shortened: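 C2C12 cells, 4 × 10^3 cells/well, cultured 24 h, then treated for 6 days with medium changed every 3 days; osteoblast differentiation assessed by alkaline phosphatase staining.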

C2C12 [11] = experiment: Osteogenic activity in mouse C2C12 cells assessed as increase of Runx2 mRNA expression at 50 nM after 6 days by RT-PCR analysis relative to control; assay type: functional; procedure, shortened: as §1
C2C12 [12] = experiment: Cytotoxicity against mouse C2C12 cells up to 100 uM after 3 days; assay type: cell-based; conditions: c2c12, 72 h
C2C12 [13] = experiment: Osteogenic activity in mouse C2C12 cells assessed as increase of BMP4 mRNA expression at up to 50 nM after 6 days by RT-PCR analysis; assay type: functional, cell-based; procedure, shortened: as §1
Mus musculus [14] = experiment: Osteogenic activity in mouse assessed as induction of woven bone formation at 10 uM administered with collagen sponges in calvarial bone after 3 weeks; assay type: functional, organism-based; procedure, shortened: as §2
C2C12 [15] = experiment: Inhibition of HDAC in mouse C2C12 cells assessed as increase of acetylated histone level after 24 hrs by Western blotting; assay type: cell-based
Procedure, shortened: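 C2C12 cells, 2 × 10^6 cells per 100-mm plate, cultured 24 h, then treated 24 h; protein extracts analysed for hyperacetylated histones by Western blot with actin as loading control.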

Structure (SMILES): CCCCCCCC(=O)SCC/C=C/[C@@H]1CC(=O)NCc2nc(cs2)C2=N[C@@](C)(CS2)C(=O)N[C@@H](C(C)C)C(=O)O1 [LARGAZOLE]
- Activity (C2C12 [1]): Active
- Activity (C2C12 [2]): Active
- Activity (Oryctolagus cuniculus): Active
- fold change (FC) [3]: 29
- Activity (C2C12 [4]): Active
- inhibition (C2C12 [5]): Active
- Activity (C2C12 [6]): Active
- Activity (C2C12 [7]): Active
- Activity (C2C12 [8]): Active
- Activity (Mus musculus [9]): Active
- Activity (C2C12 [10]): Active
- fold change (FC) (C2C12 [11]): 3
- Activity (C2C12 [12]): Non-toxic
- Activity (C2C12 [13]): Active
- Activity (Mus musculus [14]): Active
- inhibition (C2C12 [15]): Dose-dependent effect
